Source: ChEMBL document CHEMBL4371064, “Erythrofordins D and E, two new cassaine-type diterpenes from Erythrophleum suaveolens” (2019)

What was measured:
Type in all cases: functional
[1] = tested on: IGROV-1; test: Growth inhibition of human IGROV1 cells incubated for 48 hrs by sulforhodamine B assay; conditions: IGROV-1, 48 h; for TGI: read-out: pTGI (converted)
In short: (§1)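 Run in the NCI-60 human tumour cell line panel with dose-response testing. GI50 was determined for each cell line from its dose-response data.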

[2] = tested on: 786-0; test: Growth inhibition of human 786-0 cells incubated for 48 hrs by sulforhodamine B assay; conditions: 786-0, 48 h; for TGI: read-out: pTGI (converted); in short: as §1
[3] = tested on: HCC 2998; test: Growth inhibition of human HCC2998 cells incubated for 48 hrs by sulforhodamine B assay; conditions: HCC 2998, 48 h; for TGI: read-out: pTGI (converted); in short: as §1
[4] = tested on: OVCAR-4; test: Growth inhibition of human OVCAR4 cells incubated for 48 hrs by sulforhodamine B assay; conditions: OVCAR-4, 48 h; for TGI: read-out: pTGI (converted); in short: as §1
[5] = tested on: SK-MEL-28; test: Growth inhibition of human SK-MEL-28 cells incubated for 48 hrs by sulforhodamine B assay; conditions: SK-MEL-28, 48 h; for TGI: read-out: pTGI (converted); in short: as §1
[6] = tested on: SN12C; test: Growth inhibition of human SN12C cells incubated for 48 hrs by sulforhodamine B assay; conditions: for TGI: read-out: pTGI (converted); in short: as §1
[7] = tested on: HOP-62; test: Growth inhibition of human HOP62 cells incubated for 48 hrs by sulforhodamine B assay; conditions: HOP-62, 48 h; for CC50: read-out: pLC50 (the source's name) (converted); for TGI: read-out: pTGI (converted); in short: as §1
[8] = tested on: MDA-MB-231; test: Growth inhibition of human MDA-MB-231 cells incubated for 48 hrs by sulforhodamine B assay; conditions: MDA-MB-231, 48 h; for TGI: read-out: pTGI (converted); in short: as §1
[9] = tested on: UACC-62; test: Growth inhibition of human UACC62 cells incubated for 48 hrs by sulforhodamine B assay; conditions: UACC-62, 48 h; for TGI: read-out: pTGI (converted)
In short: (§2)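 Tested in the NCI 60-human-tumour-cell-line screen using the five-dose format. GI₅₀ was derived from each cell line's dose-response. TGI and LC₅₀ were derived from the same dose-response data.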

[10] = tested on: OVCAR-8; test: Growth inhibition of human OVCAR8 cells incubated for 48 hrs by sulforhodamine B assay; conditions: OVCAR-8, 48 h; for TGI: read-out: pTGI (converted); in short: as §1
[11] = tested on: PC-3; test: Growth inhibition of human PC3 cells incubated for 48 hrs by sulforhodamine B assay; conditions: PC-3, 48 h; for CC50: read-out: pLC50 (the source's name) (converted); for TGI: read-out: pTGI (converted); in short: as §1
[12] = tested on: RXF 393; test: Growth inhibition of human RXF393 cells incubated for 48 hrs by sulforhodamine B assay; conditions: RXF 393, 48 h; for CC50: read-out: pLC50 (the source's name) (converted); for TGI: read-out: pTGI (converted); in short: as §1
[13] = tested on: KM12; test: Growth inhibition of human KM12 cells incubated for 48 hrs by sulforhodamine B assay; conditions: KM12, 48 h; for TGI: read-out: pTGI; in short: as §1
[14] = tested on: UO-31; test: Growth inhibition of human UO31 cells incubated for 48 hrs by sulforhodamine B assay; conditions: UO-31, 48 h; for TGI: read-out: pTGI (converted); in short: as §2
[15] = tested on: MDA-MB-435; test: Growth inhibition of human MDA-MB-435 cells incubated for 48 hrs by sulforhodamine B assay; conditions: MDA-MB-435, 48 h; for TGI: read-out: pTGI (converted); in short: as §1
[16] = tested on: NCI-H460; test: Growth inhibition of human NCI-H460 cells incubated for 48 hrs by sulforhodamine B assay; conditions: NCI-H460, 48 h; for TGI: read-out: pTGI (converted); in short: as §1
[17] = tested on: MDA-MB-468; test: Growth inhibition of human MDA-MB-468 cells incubated for 48 hrs by sulforhodamine B assay; conditions: MDA-MB-468, 48 h; for CC50: read-out: pLC50 (the source's name) (converted); for TGI: read-out: pTGI (converted); in short: as §1
[18] = tested on: TK-10; test: Growth inhibition of human TK10 cells incubated for 48 hrs by sulforhodamine B assay; conditions: TK-10, 48 h; for TGI: read-out: pTGI (converted); in short: as §2
[19] = tested on: T47D; test: Growth inhibition of human T47D cells incubated for 48 hrs by sulforhodamine B assay; conditions: for TGI: read-out: pTGI (converted); in short: as §2
[20] = tested on: CCRF-CEM; test: Growth inhibition of human CCRF-CEM cells incubated for 48 hrs by sulforhodamine B assay; conditions: for TGI: read-out: pTGI (converted); in short: as §1
[21] = tested on: ACHN; test: Growth inhibition of human ACHN cells incubated for 48 hrs by sulforhodamine B assay; conditions: for TGI: read-out: pTGI (converted); in short: as §1
[22] = tested on: NCI-H522; test: Growth inhibition of human NCI-H522 cells incubated for 48 hrs by sulforhodamine B assay; conditions: NCI-H522, 48 h; for TGI: read-out: pTGI (converted); in short: as §1
[23] = tested on: RPMI-8226; test: Growth inhibition of human RPMI8226 cells incubated for 48 hrs by sulforhodamine B assay; conditions: RPMI-8226, 48 h; for TGI: read-out: pTGI (converted); in short: as §1
[24] = tested on: SNB-19; test: Growth inhibition of human SNB19 cells incubated for 48 hrs by sulforhodamine B assay; conditions: SNB-19, 48 h; for TGI: read-out: pTGI (converted); in short: as §1
[25] = tested on: A498; test: Growth inhibition of human A498 cells incubated for 48 hrs by sulforhodamine B assay; conditions: A498, 48 h; for TGI: read-out: pTGI (converted)
In short: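 Run within the NCI-60 human tumour cell line panel as a dose-response screen. For each cell line the readouts are GI50, TGI and LC50. Per-line log values also feed a mean-graph analysis, in which the arithmetic mean of the log values across all lines is subtracted from each line's log value.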

[26] = tested on: UACC-257; test: Growth inhibition of human UACC257 cells incubated for 48 hrs by sulforhodamine B assay; conditions: UACC-257, 48 h; for TGI: read-out: pTGI (converted); in short: as §2
[27] = tested on: K562; test: Growth inhibition of human K562 cells incubated for 48 hrs by sulforhodamine B assay; conditions: K562, 48 h; for TGI: read-out: pTGI (converted); in short: as §1
[28] = tested on: SK-MEL-5; test: Growth inhibition of human SK-MEL-5 cells incubated for 48 hrs by sulforhodamine B assay; conditions: SK-MEL-5, 48 h; for TGI: read-out: pTGI (converted); in short: as §1
[29] = tested on: DU-145; test: Growth inhibition of human DU145 cells incubated for 48 hrs by sulforhodamine B assay; conditions: DU-145, 48 h; for TGI: read-out: pTGI (converted); in short: as §1

## COC(=O)/C=C1\CC[C@H]2[C@@H](CC(=O)[C@H]3C(C)(C)C(=O)CC[C@]23C)[C@H]1C
[1]
  GI50: 1.29 µM
  LC50: > 34.7 µM
  TGI: 7.59 µM
[2]
  GI50: 0.676 µM
  LC50: 3.16 µM
  TGI: 1.45 µM
[3]
  GI50: 1.45 µM
  LC50: > 34.7 µM
  TGI: 8.13 µM
[4]
  GI50: 0.676 µM
  LC50: 5.75 µM
  TGI: 1.62 µM
[5]
  GI50: 1.17 µM
  LC50: > 34.7 µM
  TGI: 5.01 µM
[6]
  GI50: 0.513 µM
  LC50: > 34.7 µM
  TGI: 1.86 µM
[7]
  GI50: 0.55 µM
  CC50: 2.63 µM
  TGI: 1.2 µM
[8]
  GI50: 1.48 µM
  LC50: > 34.7 µM
  TGI: 7.94 µM
[9]
  GI50: 0.832 µM
  LC50: 11.5 µM
  TGI: 2.29 µM
[10]
  GI50: 0.851 µM
  LC50: 11 µM
  TGI: 2.29 µM
[11]
  GI50: 0.933 µM
  CC50: > 34.7 µM
  TGI: 2.75 µM
[12]
  GI50: 0.776 µM
  CC50: > 34.7 µM
  TGI: 2.57 µM
[13]
  GI50: 1.23 µM
  LC50 (concentration killing 50% of cells): 24 µM
  TGI: 5.25 µM
[14]
  GI50: 0.55 µM
  LC50: 2.24 µM
  TGI: 1.1 µM
[15]
  GI50: 1.07 µM
  LC50: 20.4 µM
  TGI: 3.8 µM
[16]
  GI50: 0.17 µM
  LC50: 2.14 µM
  TGI: 0.661 µM
[17]
  GI50: 1.7 µM
  CC50: > 34.7 µM
  TGI: 12.3 µM
[18]
  GI50: 0.794 µM
  LC50 (lethal concentration killing 50% of cells): 14.8 µM
  TGI: 2.4 µM
[19]
  GI50: 1 µM
  LC50: > 34.7 µM
  TGI: 2.95 µM
[20]
  GI50: 0.708 µM
  LC50: > 34.7 µM
  TGI: 2.29 µM
[21]
  GI50: 0.162 µM
  LC50: 1.86 µM
  TGI: 0.617 µM
[22]
  GI50: 0.166 µM
  LC50: > 34.7 µM
  TGI: 0.977 µM
[23]
  GI50: 1.29 µM
  LC50: > 34.7 µM
  TGI: 22.4 µM
[24]
  GI50: 1.2 µM
  LC50: 12.9 µM
  TGI: 4.47 µM
[25]
  LC50: > 34.7 µM
  TGI: 1.74 µM
[26]
  GI50: 0.891 µM
  LC50: 18.6 µM
  TGI: 2.45 µM
[27]
  GI50: 1.15 µM
  LC50: > 34.7 µM
  TGI: 5.37 µM
[28]
  GI50: 0.708 µM
  LC50: 3.16 µM
  TGI: 1.48 µM
[29]
  GI50: 0.575 µM
  LC50 (concentration killing 50% of cells): 1.95 µM
  TGI: 1.05 µM

## COC(=O)/C=C1\CC[C@H]2[C@@H](CC(=O)[C@H]3C(C)(C)[C@@H](O)CC[C@]23C)[C@H]1C
[1]
  GI50: 3.8 µM
  LC50: > 34.7 µM
  TGI: 22.4 µM
[2]
  GI50: 1.12 µM
  LC50: 24.5 µM
  TGI: 4.27 µM
[3]
  GI50: 10.7 µM
  LC50: > 34.7 µM
  TGI: > 34.7 µM
[4]
  GI50: 3.72 µM
  LC50: > 34.7 µM
  TGI: 12.3 µM
[5]
  GI50: 9.33 µM
  LC50: > 34.7 µM
  TGI: 33.1 µM
[6]
  GI50: 1.1 µM
  LC50: > 34.7 µM
  TGI: 5.89 µM
[7]
  GI50: 1.1 µM
  CC50: 15.1 µM
  TGI: 4.47 µM
[8]
  GI50: 10.2 µM
  LC50: > 34.7 µM
  TGI: > 34.7 µM
[9]
  GI50: 5.62 µM
  LC50: > 34.7 µM
  TGI: 16.6 µM
[10]
  GI50: 1.38 µM
  LC50: > 34.7 µM
  TGI: 7.24 µM
[11]
  GI50: 3.16 µM
  CC50: > 34.7 µM
  TGI: 15.8 µM
[12]
  GI50: 0.933 µM
  CC50: > 34.7 µM
  TGI: 3.31 µM
[13]
  GI50: 11 µM
  LC50 (concentration killing 50% of cells): > 34.7 µM
  TGI: > 34.7 µM
[14]
  GI50: 1.05 µM
  LC50: 16.2 µM
  TGI: 5.01 µM
[15]
  GI50: 8.51 µM
  LC50: > 34.7 µM
  TGI: > 34.7 µM
[16]
  GI50: 0.776 µM
  LC50: 5.13 µM
  TGI: 1.74 µM
[17]
  GI50: 10 µM
  CC50: > 34.7 µM
  TGI: > 34.7 µM
[18]
  GI50: 1.48 µM
  LC50 (lethal concentration killing 50% of cells): > 34.7 µM
  TGI: 7.94 µM
[19]
  GI50: 5.37 µM
  LC50: > 34.7 µM
  TGI: 21.9 µM
[20]
  GI50: 1.15 µM
  LC50: > 34.7 µM
  TGI: 7.59 µM
[21]
  GI50: 0.794 µM
  LC50: 10 µM
  TGI: 2.19 µM
[22]
  GI50: 0.741 µM
  LC50: 27.5 µM
  TGI: 2.29 µM
[23]
  GI50: 8.91 µM
  LC50: > 34.7 µM
  TGI: > 34.7 µM
[24]
  GI50: 9.33 µM
  LC50: > 34.7 µM
  TGI: > 34.7 µM
[25]
  LC50: > 34.7 µM
  TGI: 14.8 µM
[26]
  GI50: 6.03 µM
  LC50: > 34.7 µM
  TGI: 16.2 µM
[27]
  GI50: 5.13 µM
  LC50: > 34.7 µM
  TGI: 28.8 µM
[28]
  GI50: 1.29 µM
  LC50: 25.7 µM
  TGI: 5.75 µM
[29]
  GI50: 0.776 µM
  LC50 (concentration killing 50% of cells): 4.79 µM
  TGI: 1.74 µM
